Assay [1] deals with Human immunodeficiency virus 1. Nature of the assay: Antiviral activity against HIV-1 M3 harboring protease L10I, K20R, M36I, G48V, I62V, A71V, V82A, I93L mutant infected in human MT4 cells assessed as inhibition of viral replication after 3 days by GFP reporter gene assay. The following applies: Human immunodeficiency virus 1, M3, MT4, 72 h. It is filed as functional, organism-based. The method, boiled down:
(§1)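 Cell-based replication assay in MT4 cells carrying an LTR-GFP readout (HIV tat drives GFP). Serial compound concentrations were mixed with cells at 150 000 cells/mL and 200 CCID50 of virus, incubated 3 days at 37 °C, 5% CO2. Percent inhibition per concentration gave dose-response curves for EC50/pEC50. Run in quadruplicate. Mock-infected parallel cultures at the same concentrations gave CC50.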

The test system of assay [2] is Human immunodeficiency virus 1. Briefly: Antiviral activity against HIV-1 M2 harboring protease L10I, I13V, M46I, I50V, L63P, L76V mutant infected in human MT4 cells assessed as inhibition of viral replication after 3 days by GFP reporter gene assay. It is filed as functional, organism-based. The following applies: Human immunodeficiency virus 1, M2, MT4, 72 h. The method, boiled down: as §1
A general note: A reporter such as luciferase makes a cellular process visible.

In assay [3] the test system is Human immunodeficiency virus 1. Nature of the assay: Antiviral activity against HIV-1 M1 harboring protease L10I, M46I, I64V, I84V, L90M, I93L mutant infected in human MT4 cells assessed as inhibition of viral replication after 3 days by GFP reporter gene assay. It is filed as functional, organism-based. The conditions noted are these: Human immunodeficiency virus 1, M1, MT4, 72 h. The method, boiled down: as §1

Assay [4] deals with Human immunodeficiency virus 1. Nature of the assay: Antiviral activity against wild type HIV-1 3B infected in human MT4 cells assessed as inhibition of viral replication after 3 days by GFP reporter gene assay in presence of human serum. It is filed as functional, organism-based. The conditions noted are these: Human immunodeficiency virus 1, 3B, MT4, 72 h.
Assay [5] has as its system Human immunodeficiency virus 1. Briefly: Ratio of EC50 for HIV-1 M3 harboring protease L10I, K20R, M36I, G48V, I62V, A71V, V82A, I93L mutant to EC50 for wild type HIV-1 3B. It is filed as functional.
Assay [6] has as its system Human immunodeficiency virus 1. Briefly: Ratio of EC50 for HIV-1 M1 harboring protease L10I, M46I, I64V, I84V, L90M, I93L mutant to EC50 for wild type HIV-1 3B. It is filed as functional.
The subject of assay [7] is Human immunodeficiency virus 1. Briefly: Antiviral activity against wild type HIV-1 3B infected in human MT4 cells assessed as inhibition of viral replication after 3 days by GFP reporter gene assay. The following applies: Human immunodeficiency virus 1, 3B, MT4, 72 h. It is filed as functional, organism-based. The procedure, abridged: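 MT4 cells (150 000 cells/mL) were infected with wild-type HIV-1/LAI at 200 CCID50 across a compound concentration range. Plates were incubated 3 days at 37 °C and 5% CO2. Replication was read as GFP driven by HIV-tat binding LTR sequences. EC50 was taken from dose-response curves of percent inhibition, in quadruplicate. Mock-infected parallel cultures gave CC50 from reduced GFP.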

In assay [8] the test system is Human immunodeficiency virus 1. Briefly: Ratio of EC50 for HIV-1 M2 harboring protease L10I, I13V, M46I, I50V, L63P, L76V mutant to EC50 for wild type HIV-1 3B. It is filed as functional.

In the case of `CNc1nc2ccc(S(=O)(=O)N(CC(C)C)C[C@@H](O)[C@H](Cc3ccccc3)NC(=O)O[C@H]3CO[C@H]4OC[C@H](OCC(=O)N(C)C)[C@H]43)cc2o1`, the concentration giving a half-maximal response (EC50) is 50.4 nM in assay [1]; 83.8 nM in assay [2]; 102 nM in assay [3]; 243 nM in assay [4]; 249 nM in assay [7]. Moreover, the “Ratio EC50” value in assay [5] was determined as 0.2; in assay [6], 0.4; in assay [8], 0.3.

`CNC(=O)CO[C@H]1CO[C@@H]2OC[C@H](OC(=O)N[C@@H](Cc3ccccc3)[C@H](O)CN(CC(C)C)S(=O)(=O)c3ccc(OC)cc3)[C@@H]21`: the EC50 stood at 8.3 nM in assay [1]; 15.7 nM in assay [2]; 14.3 nM in assay [3]; 16.1 nM in assay [4]; 6.9 nM in assay [7]. In addition, the “Ratio EC50” value in assay [5] worked out at 1.2; in assay [6] it was 2.1; in assay [8], 2.3.

For `CNc1nc2ccc(S(=O)(=O)N(CC(C)C)C[C@@H](O)[C@H](Cc3ccccc3)NC(=O)O[C@H]3CO[C@H]4OC[C@H](OCC(=O)NCc5ccccc5)[C@H]43)cc2o1`, the EC50 in assay [1] was 6.4 nM; in assay [2] it was 15.1 nM; in assay [3] it was 13.4 nM; in assay [4], 102 nM; in assay [7] it was 25 nM. The figures for the “Ratio EC50” value in assay [5], in assay [6] and in assay [8] were 0.3, 0.5 and 0.6, respectively.

Turning to `CNC(=O)CO[C@H]1CO[C@@H]2OC[C@H](OC(=O)N[C@@H](Cc3ccccc3)[C@H](O)CN(CC(C)C)S(=O)(=O)c3ccc4nc(NC)oc4c3)[C@@H]21`, the EC50 in assay [1] was 68.5 nM; in assay [2], 204 nM; in assay [3], 151 nM; in assay [4] it was 376 nM; in assay [7], 460 nM. For the same molecule, the entries for the “Ratio EC50” value in assay [5], in assay [6] and in assay [8] were 0.1, 0.3 and 0.4, respectively.

Take `CNc1nc2ccc(S(=O)(=O)N(CC(C)C)C[C@@H](O)[C@H](Cc3ccccc3)NC(=O)O[C@H]3CO[C@H]4OC[C@H](OCCC(F)(F)F)[C@H]43)cc2o1`: the EC50 in assay [1] was found to be 0.8 nM; in assay [2], 2.8 nM; in assay [3], 0.9 nM; in assay [4], 8.2 nM; in assay [7], 0.5 nM. Also, the “Ratio EC50” value in assay [5] stood at 1.6; in assay [6], 1.9; in assay [8], 5.9.

Consider `COc1ccc(S(=O)(=O)N(CC(C)C)C[C@@H](O)[C@H](Cc2ccccc2)NC(=O)O[C@H]2CO[C@H]3OC[C@H](O)[C@H]32)cc1`, for which the concentration giving a half-maximal response (EC50) was found to be 1.6 nM in assay [1]; 6.7 nM in assay [2]; 6.9 nM in assay [3]; 12.4 nM in assay [4]; 6.5 nM in assay [7]. The “Ratio EC50” value in assay [5] is listed as 0.2; in assay [6], 1.1; in assay [8], 1.

Take `COc1ccc(S(=O)(=O)N(CC(C)C)C[C@@H](O)[C@H](Cc2ccccc2)NC(=O)O[C@H]2CO[C@H]3OC[C@H](OCC(=O)NCc4ccccc4)[C@H]32)cc1`: the EC50 in assay [1] was found to be 1 nM; in assay [2] it was 4.4 nM; in assay [3], 3.3 nM; in assay [4], 4.6 nM; in assay [7], 0.6 nM. The “Ratio EC50” value amounted to 1.7 in assay [5], 5.6 in assay [6] and 7.5 in assay [8].

For `CC(C)CN(C[C@@H](O)[C@H](Cc1ccccc1)NC(=O)O[C@H]1CO[C@H]2OC[C@H](OCC(=O)NCc3ccccc3)[C@H]21)S(=O)(=O)c1ccc(N)cc1`, the EC50 in assay [1] was found to be 9.3 nM; in assay [2], 35.2 nM; in assay [3] it was 10.8 nM; in assay [4] it was 93.5 nM; in assay [7], 16 nM. For the same molecule, the “Ratio EC50” value is reported as 0.6 in assay [5], 0.7 in assay [6] and 2.2 in assay [8].

Consider `CNc1nc2ccc(S(=O)(=O)N(CC(C)C)C[C@@H](O)[C@H](Cc3ccccc3)NC(=O)O[C@H]3CO[C@H]4OC[C@H](OC(=O)NCc5ccccc5)[C@H]43)cc2o1`, for which the EC50 in assay [1] stood at 4 nM; in assay [2], 13.9 nM; in assay [3], 7.2 nM; in assay [4], 26.7 nM; in assay [7], 5.8 nM. Further, the “Ratio EC50” value was determined as 0.7 in assay [5], 1.2 in assay [6] and 2.4 in assay [8].

On to `COc1ccc(S(=O)(=O)N(CC(C)C)C[C@@H](O)[C@H](Cc2ccccc2)NC(=O)O[C@H]2CO[C@H]3OC[C@H](OCC(=O)N(C)C)[C@H]32)cc1`, for which the EC50 came out at 2.9 nM in assay [1]; 11.5 nM in assay [2]; 7 nM in assay [3]; 7 nM in assay [4]; 3.8 nM in assay [7]. For the same molecule, the “Ratio EC50” value in assay [5] turned out to be 0.8; in assay [6], 1.8; in assay [8], 3.

Take `CC(C)CN(C[C@@H](O)[C@H](Cc1ccccc1)NC(=O)O[C@H]1CO[C@H]2OC[C@H](NC(=O)OCc3ccccc3)[C@H]21)S(=O)(=O)c1ccc(N)cc1`: the EC50 was 1.8 nM in assay [1]; 82.5 nM in assay [2]; 5.7 nM in assay [3]; 35.2 nM in assay [4]; 5 nM in assay [7]. The “Ratio EC50” value stood at 0.4 in assay [5], 1.1 in assay [6] and 16 in assay [8].

With `C=C(F)CO[C@H]1CO[C@@H]2OC[C@H](OC(=O)N[C@@H](Cc3ccccc3)[C@H](O)CN(CC(C)C)S(=O)(=O)c3ccc4nc(NC)oc4c3)[C@@H]21`, the EC50 was determined as 0.5 nM in assay [1]; 2.3 nM in assay [2]; 0.8 nM in assay [3]; 2.2 nM in assay [4]; 0.4 nM in assay [7]. In addition, the “Ratio EC50” value in assay [5] was found to be 1.4; in assay [6], 1.2; in assay [8], 6.1.

Turning to `CNc1nc2ccc(S(=O)(=O)N(CC(C)C)C[C@@H](O)[C@H](Cc3ccccc3)NC(=O)O[C@H]3CO[C@H]4OC[C@H](NC(=O)OCc5ccccc5)[C@H]43)cc2o1`, the EC50 in assay [1] was 1 nM; in assay [2] it was 7.5 nM; in assay [3] it was 2.4 nM; in assay [4], 16.6 nM; in assay [7], 3.8 nM. Further, the “Ratio EC50” value in assay [5] amounted to 0.3; in assay [6] it was 0.6; in assay [8] it was 2.

As to `CC(C)CN(C[C@@H](O)[C@H](Cc1ccccc1)NC(=O)O[C@H]1CO[C@H]2OC[C@H](OC(=O)NCc3ccccc3)[C@H]21)S(=O)(=O)c1ccc(N)cc1`, the concentration giving a half-maximal response (EC50) is 5.2 nM in assay [1]; 124 nM in assay [2]; 15.5 nM in assay [3]; 30.4 nM in assay [4]; 5.8 nM in assay [7]. Moreover, the “Ratio EC50” value in assay [5] is listed as 0.9; in assay [6], 3.2; in assay [8], 22.

Take `CC(C)CN(C[C@@H](O)[C@H](Cc1ccccc1)NC(=O)O[C@H]1CO[C@H]2OC[C@H](Cl)[C@H]21)S(=O)(=O)c1ccc(N)cc1`: the EC50 worked out at 1.5 nM in assay [1]; 31.6 nM in assay [2]; 2.8 nM in assay [3]; 4.6 nM in assay [4]; 0.4 nM in assay [7]. In addition, the entries for the “Ratio EC50” value in assay [5], in assay [6] and in assay [8] were 4, 7.5 and 85, respectively.

Turning to `CNc1nc2ccc(S(=O)(=O)N(CC(C)C)C[C@@H](O)[C@H](Cc3ccccc3)NC(=O)O[C@H]3CO[C@H]4OC[C@H](Cl)[C@H]43)cc2o1`, the EC50 in assay [1] came to 0.7 nM; in assay [2], 2.1 nM; in assay [3] it was 0.7 nM; in assay [4], 4.2 nM; in assay [7], 0.5 nM. Moreover, the “Ratio EC50” value was 1.6 in assay [5], 1.6 in assay [6] and 4.6 in assay [8].

Consider `CNc1nc2ccc(S(=O)(=O)N(CC(C)C)C[C@@H](O)[C@H](Cc3ccccc3)NC(=O)O[C@H]3CO[C@H]4OC[C@H](F)[C@H]43)cc2o1`, for which the EC50 in assay [1] turned out to be 0.7 nM; in assay [2], 2.8 nM; in assay [3] it was 0.8 nM; in assay [4] it was 8.4 nM; in assay [7], 0.7 nM. Also, the entries for the “Ratio EC50” value in assay [5], in assay [6] and in assay [8] were 0.9, 1.2 and 4.1, respectively.

By EC50 is commonly meant the midpoint of the concentration-response curve.

(Values after ChEMBL document CHEMBL3425439, “Disubstituted Bis-THF Moieties as New P2 Ligands in Nonpeptidal HIV-1 Protease Inhibitors (II)” (J Med Chem, 2015).)
